KCNQ1 inh: human KCNQ1 channel inhibition; P51787; CHO-K1 KCNQ1, FluxOR thallium flux fluorescence; active compounds read high; B-score at 10 µM; actives 1.3% (n = 310,000); AID 2642;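 active = compounds whose thallium flux B-score, printed positive for inhibition, exceeds three library SD while starting fluorescence stays within three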;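 also: channel opened by potassium depolarization with thallium stimulus after 20 min compound exposure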
Kir21 inh: inhibitors of mouse Kir2.1 inward-rectifier potassium channel; B-score at 10 µM; actives 0.85% (n = 310,000); HEK293-Kir2.1, FluxOR thallium flux fluorescence; active compounds read low;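 active = fluorescence ratio B-score at or below minus 3 SD of library scores, with starting-brightness B-score within 2 SD, cut at about -4.2 in these data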;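 also: channel flux triggered by added potassium and thallium sulfate stimulus; B-score of peak minus minimum fluorescence over baseline after thallium stimulus; more negative B-score means stronger Kir2.1 block with less thallium influx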
hERG rescue: hERG (human) protection from proarrhythmic block; Q12809; CHO-hERG, FluxOR thallium flux, dofetilide IC70 present; activation (rescue from dofetilide block), less the hit threshold, % at 10 µM; actives 0.51% (n = 310,000);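 active = activation above the mean of controls blocked by dofetilide plus 5 SD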;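 also: thallium influx through hERG after potassium depolarization seen as dye fluorescence rise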
Target sequence (Q12809 whole entry, looked up): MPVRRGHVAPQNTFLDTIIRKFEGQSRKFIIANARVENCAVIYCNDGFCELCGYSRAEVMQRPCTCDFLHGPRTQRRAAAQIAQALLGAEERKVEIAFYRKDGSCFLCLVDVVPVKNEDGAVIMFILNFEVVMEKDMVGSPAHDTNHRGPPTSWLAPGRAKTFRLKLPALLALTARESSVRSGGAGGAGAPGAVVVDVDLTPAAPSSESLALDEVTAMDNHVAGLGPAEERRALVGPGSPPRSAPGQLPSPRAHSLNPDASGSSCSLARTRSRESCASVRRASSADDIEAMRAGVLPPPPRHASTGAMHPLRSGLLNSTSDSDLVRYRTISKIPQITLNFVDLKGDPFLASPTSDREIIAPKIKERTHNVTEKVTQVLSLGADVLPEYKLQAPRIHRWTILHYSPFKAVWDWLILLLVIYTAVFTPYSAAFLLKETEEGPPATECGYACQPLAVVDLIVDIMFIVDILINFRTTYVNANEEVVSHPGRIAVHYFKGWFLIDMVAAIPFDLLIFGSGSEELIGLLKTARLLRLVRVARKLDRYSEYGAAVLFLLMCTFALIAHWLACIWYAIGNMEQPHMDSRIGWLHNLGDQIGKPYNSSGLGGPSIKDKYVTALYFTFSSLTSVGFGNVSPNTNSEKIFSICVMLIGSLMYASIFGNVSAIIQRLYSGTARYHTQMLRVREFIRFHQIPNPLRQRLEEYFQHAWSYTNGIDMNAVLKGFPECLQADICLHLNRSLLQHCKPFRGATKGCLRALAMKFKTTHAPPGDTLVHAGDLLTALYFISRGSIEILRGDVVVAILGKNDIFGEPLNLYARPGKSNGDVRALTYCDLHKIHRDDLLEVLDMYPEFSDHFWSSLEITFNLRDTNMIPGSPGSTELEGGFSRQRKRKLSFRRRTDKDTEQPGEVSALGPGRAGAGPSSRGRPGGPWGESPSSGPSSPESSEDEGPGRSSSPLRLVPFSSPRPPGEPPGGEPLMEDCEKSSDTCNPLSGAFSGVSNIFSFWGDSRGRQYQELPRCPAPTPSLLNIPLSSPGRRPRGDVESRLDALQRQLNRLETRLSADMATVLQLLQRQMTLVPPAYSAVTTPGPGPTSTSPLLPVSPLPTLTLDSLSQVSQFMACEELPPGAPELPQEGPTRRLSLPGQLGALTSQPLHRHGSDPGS
KCNK3 block: human KCNK3 channel inhibition, primary screen. O14649. CHO-KCNK3 thallium flux, FluxOR fluorescence; active compounds read low. B-score at 10 µM. actives 0.84% (n = 340,000);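 active = B-score under library mean minus 4 SD, starting fluorescence ratio at most library mean plus 5 SD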;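 also: more negative B-score means stronger inhibition of thallium flux through KCNK3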
KCNQ1 pot: potentiates or activates the human KCNQ1 potassium channel. B-score at 10 µM. actives 0.35% (n = 310,000). P51787. CHO-K1 KCNQ1, thallium flux FluxOR fluorescence; active compounds read high;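 active = fluorescence ratio B-score, a plate-corrected score, at least three library SD, with initial intensity B-score within 5 SD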
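assay system = CHO-K1 cells stably expressing KCNQ1 | medium = assay buffer, equal DMSO in all wells | timing = 37 °C overnight plating, 90-min dark dye load, 20-min compound pretreatment | measured by = kinetic FluxOR thallium fluorescence, 10-s 1-Hz baseline, 110-s post-stimulus read | measure = fluorescence change relative to baseline, converted to B score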
KCNK9 block: human KCNK9 channel inhibition | Q9NPC2 | HEK293 KCNK9, FluxOR thallium flux fluorescence; active compounds read low | B-score at 10 µM | actives 1.2% (n = 310,000) | AID 488922;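 active = ratio B-score over 3 SD below the library mean, with starting fluorescence within 5 SD of its mean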;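 also: negative B-score means less thallium flux so channel inhibition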
* hit, by the source's call; i = inactive; · = not tested or not shown. Hits are enriched below; roughly 3.7% of the tested compounds scored in any of these assays.

SMILES	KCNQ1 inh	Kir21 inh	hERG rescue	KCNK3 block	KCNQ1 pot	KCNK9 block
Cc1cc(OCC(=O)N2CCC(C(=O)O)CC2)c2c3c(c(=O)oc2c1)CCC3	i	-0.08	-7	i	i	i
COc1ccc(SCC2CN(C)CCC2c2ccc(F)cc2)cc1 (centres undefined)	i	-4.8*	-13	i	i	i
CC(C)c1ccc(NC(=O)CCNC(=O)N2C[C@H]3C[C@@H](C2)c2cccc(=O)n2C3)cc1	i	-0.83	-7	i	i	i
N[C@@H](Cc1c[nH]c2ccccc12)c1nnc(SCc2ccc(Cl)cc2)o1	i	-5.2*	-7	i	i	i
C[C@]12CCC3C(CC[C@@H]4C[C@H](O)CC[C@]34C)C1CCC2=O (some centres undefined)	·	·	·	i	·	·
Cn1cc(/C=C2\C(=O)NC(=O)N(c3ccccc3)C2=O)c2ccccc21	i	0.01	-8	i	i	-8*
O=C(c1cc(F)ccc1F)C1CCCN(Cc2cc(Cl)ccc2O)C1 (centres undefined)	6*	-1.5	-8	i	i	i
CCCn1c(C)c(C(=O)c2cccc3ccccc23)c2ccccc21	·	·	·	-11*	·	·
CCOc1ccc(-c2cc(C)[n+](CCO)c(-c3ccc(OCC)cc3)c2)cc1	i	0.68	-4	i	i	i
CCCCCn1c(=O)c(C(=O)Nc2cccc(C)c2)c(O)c2ccccc21	i	-0.05	0	i	i	i
C[C@H]1CCC/C=C/[C@@H]2C[C@H](O)C[C@H]2[C@H](O)/C=C/C(=O)O1	·	·	·	i	·	·
ClCCOCCCl	·	·	·	i	·	·
COC(=O)Cn1cc(C(=O)c2ccccc2F)c2ccccc21	i	0.4	-7	i	i	i
CCN1CCN(S(=O)(=O)c2ccc(Cl)c(C(=O)Nc3ccc(C(=O)N(CC)CC)cc3)c2)CC1	i	1.7	-8	i	i	i
Cc1cc(N2CCCC2)ccc1C=C(C#N)C#N	12*	0.38	-27	i	i	-6.7*
CN[C@H]1C[C@H]2O[C@@](C)([C@H]1OC)n1c3ccccc3c3c4c(c5c6ccccc6n2c5c31)C(=O)NC4	i	-0.51	-10	·	18*	i
CCOP(=S)(OCC)N1CC1	·	·	·	i	·	·
Cc1cccc(NP(=O)(Oc2ccccc2F)Oc2ccccc2F)c1	i	-1	-27	i	i	-7.2*
CCOC(=O)c1c(-n2c(C)cc(C=C3C(=O)NC(=S)NC3=O)c2C)sc2c1CCCC2	i	-4.8*	-17	i	i	i
CCCn1c(C)cc(C=O)c1C	i	0.25	5.6*	i	i	i
Oc1ccc(/C=N/NP(=S)(c2ccccc2)c2ccccc2)c(O)c1O	i	-1.1	-12	i	i	i
CN1C(=O)/C(=C/c2ccc(Cl)s2)C(=O)NC1=S	i	0.27	5.2*	i	i	i
O=S(=O)(c1ccc(F)cc1)N1CCCC1c1cccnc1 (centres undefined)	i	-1.5	-8	i	i	i
COC(=O)C1CN(C#N)N(c2ccc(Cl)cc2)C12c1ccccc1-c1ccccc12 (centres undefined)	i	1.5	-5	i	i	-8.9*
Oc1ccc(CC2(N3CCCC3)CCCCC2)cc1	i	0	7.7*	i	i	i
SMILES	KCNQ1 inh	Kir21 inh	hERG rescue	KCNK3 block	KCNQ1 pot	KCNK9 block
CCCCCSc1cc(OC)c(CCNC)cc1OC	i	-8.9*	-6	i	i	i
CCCCn1c(=O)c(C(=O)Nc2ccc(C)cn2)c(O)c2ccccc21	i	-0.48	-6	i	i	-7.7*
COc1cccc(CCNCc2ccc(SC)cc2)c1	i	-7.5*	-13	i	i	i
CCCCCn1c(=O)c(C(=O)NCc2ccncc2)c(O)c2ccccc21	8*	1.4	-6	i	i	-7.9*
CCCCCCCSc1cc(OC)c(CCNC)cc1OC	i	-9.8*	-14	i	i	i
COC[C@]12CN(C)C3C4[C@H](OC)[C@H]1C3([C@@H](OC)C[C@H]2O)[C@@H]1C[C@@]2(O)[C@H](OC(=O)c3ccccc3)[C@@H]1[C@]4(OC(C)=O)[C@@H](O)[C@@H]2OC	i	-0.22	-2	·	i	i
Cn1cccc1CNCCc1ccccc1	i	-1.5	6.4*	·	i	i
CC(NCc1ccccc1C(F)(F)F)C(O)c1ccccc1 (centres undefined)	i	1.6	-5	i	i	i
O=C(O)Cn1cc(/C=C2\C(=O)NC(=O)N(c3ccc(Cl)cc3)C2=O)c2ccccc21	i	-0.83	-5	i	i	i
NC(Cc1ccccc1)c1nn[nH]n1 (centres undefined)	·	·	·	i	·	·
c1cc2c(cc1CCNC1C3CC4CC(C3)CC1C4)OCO2 (centres undefined)	6*	-4.5*	-5	i	i	i
CCOC(=O)C1(c2ccccc2)CCN(CCC(=O)Nc2ccc(C(=O)OC)cc2)CC1	·	·	·	i	·	·
O=C1/C(=C\c2ccncc2)N2CCC1CC2	i	0.39	-2	i	i	i
COc1ccc(CCNCc2ccc(SC)cc2)cc1	i	-5.5*	-10	·	i	i
CC1(C(O)(C#CCN2CCCCC2)c2ccccc2)CCCC1 (centres undefined)	i	-1	-13	i	i	i
O=c1[nH]cc(COCC(F)(F)C(F)(F)C(F)(F)F)c(=O)[nH]1	i	-1.6	-12	i	i	i
CCc1ccc(NP(=O)(Oc2ccccc2F)Oc2ccccc2F)cc1	i	1.4	-10	i	i	-7.4*
O=S(=O)(c1ccc(Cl)cc1)N1CCCC1c1cccnc1 (centres undefined)	i	-5.2*	-3	i	i	i
CCCCOCCCn1c(N)c(C(=O)OC(C)COC)c2nc3ccccc3nc21 (centres undefined)	i	-0.22	-1	-11*	i	i
CSc1ccc(CN2CCN(C(=O)Cc3ccccc3)CC2)cc1	i	1.9	-1	i	i	i
